Screens deposited in PubChem by The Scripps Research Institute Molecular Screening Center.
Rows were chosen to be rich in hits. Some 3.3% of all compounds tested hit in one or more screens of this group.
LEDGF integ inh – blocks HIV-1 LEDGF/p75-dependent DNA integration. TR-FRET IN-LEDGF/p75 DNA integration, Eu/Cy5. inhibition, % at 3.7 µM. hit rate 0.64% among 370,000. AID 743269;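 active means inhibition above the screen-wide mean plus 3 SD, cut at about 13% in these data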;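 further: signal is the Cy5 over europium emission ratio at 671 and 618 nm; 0% = plate median of compound wells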
TDP2 absorb – blocks human TDP2 phosphodiesterase activity; O95551; recombinant TDP2, T5PNP hydrolysis, p-nitrophenol absorbance 415 nm; inhibition, % at 12.8 µM; hit rate 0.34% among 370,000;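 active means inhibition above the mean of all tested compounds plus 3 SD, set per campaign, cut at about 25% in these data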;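 further: 0% = DMSO with enzyme and 100% = buffer with substrate but no TDP2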
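Test system: Human TDP2 enzyme | Reagent: 5 mM T5PNP | Compound dosing: 12.8 µM single point, 1% DMSO | Incubation: Enzyme reaction with compound for 2 h at 37 °C | Technique: p-Nitrophenol epi absorbance | Read-out: % inhibition relative to enzyme-containing and enzyme-free wells | Benchmarks: High control without enzyme, low control DMSO plus TDP2 | Replicates: Singlicate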
SIAE primary – human SIAE inhibition, primary screen; Q9HAT2; SIAE FP-Rh probe binding, fluorescence polarization; inhibition, % at 9.66 µM; hit rate 0.69% among 370,000;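 active means inhibition above a cutoff: mean of compounds within the control limits plus 3 SD of those, cut at about 17% in these data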;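 further: 0% = plate median of compound wells and 100% = probe without SIAE protein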
Target sequence (Q9HAT2 whole entry, looked up): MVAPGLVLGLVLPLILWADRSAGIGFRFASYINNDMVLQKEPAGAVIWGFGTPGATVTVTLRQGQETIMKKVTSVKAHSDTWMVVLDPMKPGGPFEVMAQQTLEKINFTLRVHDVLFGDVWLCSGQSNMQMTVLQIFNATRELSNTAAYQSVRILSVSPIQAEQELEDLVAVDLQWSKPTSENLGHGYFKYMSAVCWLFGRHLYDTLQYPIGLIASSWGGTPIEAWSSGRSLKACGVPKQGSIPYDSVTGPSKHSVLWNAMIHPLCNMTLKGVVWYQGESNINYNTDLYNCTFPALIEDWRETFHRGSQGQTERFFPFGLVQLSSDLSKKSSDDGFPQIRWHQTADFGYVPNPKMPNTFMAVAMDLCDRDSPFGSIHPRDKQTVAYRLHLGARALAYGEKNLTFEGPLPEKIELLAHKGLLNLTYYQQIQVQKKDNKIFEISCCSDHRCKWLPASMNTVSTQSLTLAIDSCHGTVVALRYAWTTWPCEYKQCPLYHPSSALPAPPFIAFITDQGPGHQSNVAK
MBD2 inh – MBD2-methylated oligo binding inhibition. TR-FRET, MBD2 binding to methylated oligonucleotide. inhibition, % at 4.4 µM. hit rate 0.31% among 370,000. Q9UBB5; in the data active means inhibition above about 13%
UHRF1 binding – UHRF1 methyl-DNA binding inhibition | Q96T88 | UHRF1 binding to methylated oligo, TR-FRET | inhibition, % at 4.4 µM | hit rate 0.75% among 370,000; in the data active means inhibition above about 21%;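 further: UHRF1 SRA domain binding a hemimethylated CpG hairpin DNA probe; 0% = median of test compound wells and 100% = reference inhibitor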
PRMT1 inh – PRMT1 (human) inhibition, primary screen | AID 652257 | hit rate 1.3% among 370,000 | inhibition, % at 2.79 µM | recombinant PRMT1, activity-based probe fluorescence polarization;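 active means inhibition above about 21% made by adding two undisclosed values, limit read from the data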
* = called active by the depositor; . = no result shown.

SMILES	LEDGF integ inh	TDP2 absorb	SIAE primary	MBD2 inh	UHRF1 binding	PRMT1 inh
CC(C)CNS(=O)(=O)/C=C/c1ccccc1CNC(=O)OC(C)(C)C	7	-8	-2	0	2	3
O=C(O)c1ccccc1NS(=O)(=O)c1cccc(C(F)(F)F)c1	-3	12	-1	-3	2	-3
NC(=O)c1ccc(N=C2C(=O)Nc3ccc([N+](=O)[O-])cc32)cc1	4	44*	-3	-10	8	1
CCNC(=O)N1c2ccc(OCC)cc2C(C)=CC1(C)C	7	11	3	-1	-7	10
Cc1ccc(NC(=O)CSc2nc(C)cc(=O)[nH]2)c(C)c1	0	-4	-2	1	0	-1
COc1ccc(C(=O)C2CCCN(C(=O)c3c4c(nn3C)CCCC4)C2)cc1F (stereo not given)	-4	2	-2	2	39*	3
O=S1(=O)C=CCN1Cc1cn(Cc2ccc(F)cc2)nn1	6	2	7	-3	47*	-8
O=C(OCc1cn(Cc2ccc(F)cc2)nn1)N1CCCC1	-2	-6	-2	2	8	6
O=C(Nc1cccc(C(F)(F)F)c1)c1ccc2nc(-c3ccco3)c(-c3ccco3)nc2c1	-1	-6	-2	2	0	3
CS(=O)(=O)N(CC(=O)NCCSCc1c(F)cccc1Cl)c1cccc([N+](=O)[O-])c1	-5	1	7	-1	-1	3
C=CCN=C1NC(c2ccccc2C(F)(F)F)C(C(=O)OC)=C(C)N1Cc1ccccc1C(F)(F)F (stereo not given)	1	1	-1	3	3	-2
Cn1nnnc1Sc1ncnc2scc(-c3cnc(N)nc3)c12	1	12	-1	-1	-1	-2
CS(=O)(=O)N(CC(=O)Nc1ccc(S(=O)(=O)N2CCCC2)cc1)c1cccc(F)c1	1	2	1	6	28*	2
COc1ccc(N2CCOCC2)c(NC(=O)c2ccc(Br)o2)c1	-2	2	6	5	0	4
O=C(/C=C/c1ccc([N+](=O)[O-])cc1)c1ccco1	-3	-9	-3	-9	-1	-3
COC(=O)c1ccc2nc(C3CCCCC3)c(Cc3ccccc3C(F)(F)F)n2c1	3	-5	5	11	17	-2
CC(C)NC(=O)Cn1c(-c2cncs2)nc2ccccc21	2	1	-3	-5	-3	-3
CCNC(=O)NC(=O)C(C)OC(=O)C(C)(C)Oc1ccc(Cl)cc1 (stereo not given)	-2	13	-2	7	26*	-1
CSC1=NSC2=NC(=O)/C(=C/c3coc4ccc(O)cc4c3=O)C(=N)N12	11	10	-28	-6	2	25*
Clc1ccc(-c2nnc(SCc3cccc4ccccc34)n2-c2ccc(Cl)cc2)cc1	-3	5	-4	0	0	-1
Nc1ccc2c(O)cc(S(=O)(=O)O)cc2c1	40*	22	-15	4	21*	.
O=C(N[C@H]1C[C@@H]2O[C@@H](CO)CC[C@@H]2O[C@@H]1CCc1ccc(-c2cccnc2)cc1)c1cccc(F)c1	9	3	-24	-5	3	-2
O=c1[nH]c(C2CCN(S(=O)(=O)c3ccc4c(c3)OCCO4)CC2)nc2c1nnn2Cc1ccc(F)cc1	-2	5	-15	5	27*	3
O=S1(=O)c2ccc(N3CCN(Cc4ccccc4F)CC3)cc2Oc2ccccc2CN1Cc1cn(Cc2cccc(F)c2)nn1	-5	-4	-6	0	0	-3
S=C(Nc1cccc(Br)c1)OC1CCC12CCC(c1ccccc1)CC2 (stereo not given)	1	2	-9	3	3	-4
COC(=O)[C@]12C[C@H](CC(=O)NCCC(C)C)C(=O)N(Cc3cccc4ccccc34)C1=C[C@H](C(C)(C)C)O[C@@H]2C	-2	-9	-3	5	5	3
CCOC(=O)c1c(C)[nH]c(C(=O)N(C)CC(=O)Nc2ccc(OC)cc2)c1C	-5	-4	3	0	21*	0
